Laboratory results from ChEMBL document CHEMBL2086279, “Synthesis of novel Schiff base analogues of 4-amino-1,5-dimethyl-2-phenylpyrazol-3-one and their evaluation for antioxidant and anti-inflammatory activity” (Bioorg Med Chem, 2012).
Calls of active or inactive are those of the source. No cut-off for these calls is given here.

Assays:
[1] = test system: Radical scavenging activity; assay: Antioxidant activity assessed as DPPH free radical scavenging activity incubated for 30 mins; format: functional
Procedure, shortened: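 Blois method, modified: 0.1 ml sample in ethanol (2.5–20 mg/mL) mixed with 4 ml 1.5 × 10^-5 M DPPH, kept dark at room temperature 30 min; absorbance at 520 nm used to calculate % radical scavenging.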

RAW264.7 [2] = assay: Inhibition of iNOS mRNA expression in mouse RAW264.7 cells pre-treated for 30 mins before LPS stimulation measured 24 hrs post LPS challenge by RT-PCR; format: functional, cell-based
Procedure, shortened: (§1)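 Cells pretreated with compound 30 min, then LPS 200 ng/mL for 24 h; total RNA extracted with TRIzol, quality checked by 260/280 absorbance; iNOS and COX-2 mRNA assessed by RT-PCR with gene-specific primers.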

RAW264.7 [3] = assay: Cytotoxicity against mouse RAW264.7 cells assessed as change in cell viability at 6 ug/mL incubated for 24 hrs by MTT assay; format: cell-based; conditions: raw264.7, 24 h
Procedure, shortened: (§2)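 RAW264.7 (passage ≤20, DMEM/10% FBS) seeded 5 × 10^4 cells/well, exposed to compound 24 h; MTT (5 mg/ml stock) added 4 h, formazan dissolved in 0.04 N HCl/isopropyl alcohol, OD read at 570 and 630 nm.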

RAW264.7 [4] = assay: Inhibition of COX2 mRNA expression in mouse RAW264.7 cells at 50 ug/mL pre-treated for 30 mins before LPS stimulation measured 24 hrs post LPS challenge by RT-PCR; format: functional, cell-based; procedure, shortened: as §1
RAW264.7 [5] = assay: Antiinflammatory activity in mouse RAW264.7 cells assessed as inhibition of LPS-induced nitric oxide production pre-treated for 30 mins before LPS stimulation measured 24 hrs post LPS challenge by Griess assay; format: functional, cell-based
Procedure, shortened: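 LPS 200 ng/mL for 24 h after 30 min pretreatment at various concentrations; cells seeded 5 × 10^5/well overnight at 37 °C in DMEM/10% FBS. Nitrite in medium read with Griess reagent (1% sulfanilamide, 0.1% N-1-naphthylenediamine dihydrochloride, 2.5% phosphoric acid), 10 min, absorbance 570 nm, quantified against sodium nitrite standard curve.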

RAW264.7 [6] = assay: Cytotoxicity against mouse RAW264.7 cells assessed as change in cell viability at 25 ug/mL incubated for 24 hrs by MTT assay; format: cell-based; conditions: raw264.7, 24 h; procedure, shortened: as §2
RAW264.7 [7] = assay: Cytotoxicity against mouse RAW264.7 cells assessed as change in cell viability at 12 ug/mL incubated for 24 hrs by MTT assay; format: cell-based; conditions: raw264.7, 24 h; procedure, shortened: as §2
RAW264.7 [8] = assay: Cytotoxicity against mouse RAW264.7 cells assessed as change in cell viability at 50 ug/mL incubated for 24 hrs by MTT assay; format: cell-based; conditions: raw264.7, 24 h; procedure, shortened: as §2
[9] = Solubility in DMSO; format: physicochemical

SMILES	IC50 [1]	other results
COc1cc(/C=N/c2c(C)n(C)n(-c3ccccc3)c2=O)cc(OC)c1O	1.66 µM	
COc1ccc(/C=N/c2c(C)n(C)n(-c3ccccc3)c2=O)cc1C	5.22 µM	
Cc1c(/N=C/c2ccc(O)cc2)c(=O)n(-c2ccccc2)n1C	18.8 µM	
COc1ccc(/C=N/c2c(C)n(C)n(-c3ccccc3)c2=O)cc1	15.3 µM	
COc1ccc(/C=N/c2c(C)n(C)n(-c3ccccc3)c2=O)cc1OC	7.27 µM	
Cc1c(/N=C/c2ccccc2/C=N/c2c(C)n(C)n(-c3ccccc3)c2=O)c(=O)n(-c2ccccc2)n1C	3.14 µM	
COc1ccc(/C=N/c2c(C)n(C)n(-c3ccccc3)c2=O)c(OC)c1	14.5 µM	
O=C1O[C@H]([C@@H](O)CO)C(O)=C1O [ASCORBIC ACID]	0.41 µM	
Cc1c(/N=C/c2ccc(O)c(O)c2)c(=O)n(-c2ccccc2)n1C	0.93 µM	inhibition (RAW264.7 [2]): Dose-dependent effect; Activity (RAW264.7 [3]): Non-toxic; inhibition (RAW264.7 [4]): Active; Activity (RAW264.7 [5]): Dose-dependent effect; Activity (RAW264.7 [6]): Non-toxic; Activity (RAW264.7 [7]): Non-toxic; Activity (RAW264.7 [8]): Non-toxic
Cc1c(/N=C/c2ccccc2C=O)c(=O)n(-c2ccccc2)n1C	34.5 µM	
Cc1c(/N=C/c2ccc(Cl)cc2)c(=O)n(-c2ccccc2)n1C	31.7 µM	
Cc1c(/N=C/c2c(O)cc(O)cc2O)c(=O)n(-c2ccccc2)n1C	0.44 µM	solubility [9]: Insoluble
Cc1c(/N=C/c2ccc(O)cc2O)c(=O)n(-c2ccccc2)n1C	2.5 µM	
Cc1c(/N=C/c2ccccc2)c(=O)n(-c2ccccc2)n1C	31.3 µM	
